Test results reported in ChEMBL document CHEMBL3600321, “Synthesis and antifungal evaluation of head-to-head and head-to-tail bisamidine compounds” (Bioorg Med Chem, 2015).
In brackets after ≈: the same amount, converted by molar mass.

Assays:
[1] = Metabolic stability in liver microsomes (unknown origin); format: ADME
Candida albicans = experiment: Antifungal activity against Candida albicans WTBF-50 by microbroth dilution method; format: functional
In short: (§1)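 CLSI microbroth dilution in RPMI 1640 with L-glutamine. MIC values are geometric means of three independent assays.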

Nakaseomyces glabratus = experiment: Antifungal activity against Candida glabrata ATCC 90030 WTBF-86 by microbroth dilution method; format: functional; in short: as §1
Pichia kudriavzevii = experiment: Antifungal activity against Candida krusei WTBF-51 by microbroth dilution method; format: functional
Cryptococcus neoformans = experiment: Antifungal activity against Cryptococcus neoformans Cn18 (Serotype C) WTBF-106 by microbroth dilution method; format: functional
In short: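 Microbroth dilution per the CLSI protocol, run in Sabouraud Dextrose Broth in place of RPMI. MIC values are geometric means of three independent assays.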

HeLa = experiment: Cytotoxicity against human HeLa cells assessed as cell viability after 72 hrs by MTS assay; format: cell-based
Candida parapsilosis = experiment: Antifungal activity against Candida parapsilosis ATCC 90018 WTBF-88 by microbroth dilution method; format: functional; settings: Lodderomyces parapsilosis; in short: as §1

Row | SMILES | Stability [1] | MIC (Candida albicans) | MIC (Nakaseomyces glabratus) | MIC (Pichia kudriavzevii) | MIC (Cryptococcus neoformans) | CC50 (HeLa) | MIC (Candida parapsilosis)
1 | N=C(NCCN1CCOCC1)c1ccc2cc(-c3ccc(-c4cc5ccc(C(=N)NCCN6CCOCC6)cc5[nH]4)cc3)[nH]c2c1.O=C(O)C(F)(F)F | Stable | 2.52 µg/mL | 2 µg/mL | 2 µg/mL | 2.48 µg/mL | 24.9 µg/mL | 2 µg/mL
2 | Clc1c(-c2ccc(-c3[nH]c4cc(C5=NCCCN5)ccc4c3Cl)cc2)[nH]c2cc(C3=NCCCN3)ccc12.O=C(O)C(F)(F)F | Stable | 0.4 µg/mL | 0.25 µg/mL | 0.25 µg/mL | 0.78 µg/mL | 0.65 µg/mL | 0.25 µg/mL
3 | O=C(O)C(F)(F)F.c1cc2cc(-c3ccc(-c4cn5ccc(C6=NCCCN6)cc5n4)cc3)[nH]c2cc1C1=NCCCN1 | Stable | 4 µg/mL | 4 µg/mL | 6.35 µg/mL | 1 µg/mL | 20.9 µg/mL | 0.5 µg/mL
4 | CN1CCCN=C1c1ccc2cc(-c3ccc(-c4cc5ccc(C6=NCCCN6C)cc5[nH]4)cc3)[nH]c2c1 | Stable | 1.59 µg/mL (≈ 3.18 µM) | 1.26 µg/mL (≈ 2.52 µM) | 4 µg/mL (≈ 7.99 µM) | 1.97 µg/mL (≈ 3.93 µM) | 4.7 µg/mL (≈ 9.39 µM) | 1 µg/mL (≈ 2 µM)
5 | CC(=O)O.c1cc2nc(-c3ccc(-c4ccc5cc(C6=NCCCN6)oc5c4)cc3)cn2cc1C1=NCCCN1 | Stable | 2 µg/mL | 0.31 µg/mL | 8 µg/mL | 2 µg/mL | 25.5 µg/mL | 2 µg/mL
6 | CC(=O)O.c1cn2cc(-c3ccc(-c4ccc5cc(C6=NCCCN6)oc5c4)cc3)nc2cc1C1=NCCCN1 | Stable | 8 µg/mL | 1.59 µg/mL | 8 µg/mL | 3.94 µg/mL | 32.5 µg/mL | 2.52 µg/mL
7 | OC(Cn1cncn1)(Cn1cncn1)c1ccc(F)cc1F [FLUCONAZOLE] |  | ≥ 32 µg/mL | ≥ 32 µg/mL | ≥ 32 µg/mL | 32 µg/mL (≈ 104 µM) |  | 1 µg/mL (≈ 3.27 µM)
8 | N=C(NC1CCC(O)CC1)c1ccc2cc(-c3ccc(-c4cc5ccc(C(=N)NC6CCC(O)CC6)cc5[nH]4)cc3)[nH]c2c1.O=C(O)C(F)(F)F (stereo not drawn) | Stable | 2.52 µg/mL | 4 µg/mL | 4 µg/mL | 2.48 µg/mL | 29.8 µg/mL | 2 µg/mL
9 | c1cc2cc(CCCCc3cc4ccc(C5=NCCCN5)cc4[nH]3)[nH]c2cc1C1=NCCCN1 | Stable | ≥ 32 µg/mL | 1 µg/mL (≈ 2.21 µM) | ≥ 32 µg/mL | 1.59 µg/mL (≈ 3.51 µM) | 14.7 µg/mL (≈ 32.5 µM) | ≥ 32 µg/mL
10 | Brc1c(-c2ccc(-c3[nH]c4cc(C5=NCCCN5)ccc4c3Br)cc2)[nH]c2cc(C3=NCCCN3)ccc12.O=C(O)C(F)(F)F | Stable | 0.63 µg/mL | 0.5 µg/mL | 0.5 µg/mL | 0.78 µg/mL | 0.5 µg/mL | 0.5 µg/mL
11 | CC(=O)O.c1cc2cc(-c3ccc4cc(C5=NCCCN5)[nH]c4c3)sc2cc1C1=NCCCN1 | Stable | 3.17 µg/mL | 5.04 µg/mL | 16 µg/mL | 4 µg/mL | 27.5 µg/mL | 2 µg/mL
12 | CC1CNC(c2ccc3cc(-c4ccc(-c5cc6ccc(C7=NC(C)CN7)cc6[nH]5)cc4)[nH]c3c2)=N1.O=C(O)C(F)(F)F (stereo not drawn) | Stable | 0.79 µg/mL | 0.25 µg/mL | 0.79 µg/mL | 0.25 µg/mL | 66.5 µg/mL | 0.4 µg/mL
13 | Nc1nc(=O)[nH]cc1F [FLUCYTOSINE] |  | 1.25 µg/mL (≈ 9.68 µM) | 0.31 µg/mL (≈ 2.4 µM) | ≥ 20 µg/mL | ≥ 20 µg/mL |  | 1.25 µg/mL (≈ 9.68 µM)
14 | CC(=O)O.c1cc2cc(-c3ccc4cc(C5=NCCCN5)oc4c3)[nH]c2cc1C1=NCCCN1 | Stable | 0.31 µg/mL | 0.13 µg/mL | 4 µg/mL | 0.5 µg/mL | 17.1 µg/mL | 0.5 µg/mL
15 | CC(=O)O.c1cc2cc(-c3cnc(-c4cc5ccc(C6=NCCCN6)cc5[nH]4)nc3)[nH]c2cc1C1=NCCCN1 | Stable | 0.31 µg/mL | ≤ 0.03 µg/mL | 0.25 µg/mL | 1.24 µg/mL | 25.5 µg/mL | 0.13 µg/mL
16 | CC(C)NC(=N)c1ccc2cc(-c3ccc(-c4cc5ccc(C(=N)NC(C)C)cc5[nH]4)cc3)[nH]c2c1.O=C(O)C(F)(F)F | Stable | 0.5 µg/mL | 0.2 µg/mL | 0.4 µg/mL | 1.56 µg/mL | 3.5 µg/mL | 0.25 µg/mL
17 | CC(=O)O.c1cc2cc(-c3ccc(-c4ccn5cc(C6=NCCCN6)nc5c4)cc3)[nH]c2cc1C1=NCCCN1 | Stable | 0.79 µg/mL | 0.13 µg/mL | 1 µg/mL | 0.5 µg/mL | 13.4 µg/mL | 0.31 µg/mL

Row | SMILES | Stability [1] | MIC (Candida albicans) | MIC (Nakaseomyces glabratus) | MIC (Pichia kudriavzevii) | MIC (Cryptococcus neoformans) | CC50 (HeLa) | MIC (Candida parapsilosis)
18 | O=C(O)C(F)(F)F.c1cc2cc(CCc3cc4ccc(C5=NCCCN5)cc4[nH]3)[nH]c2cc1C1=NCCCN1 | Stable | 3.17 µg/mL | 1 µg/mL | 8 µg/mL | 1 µg/mL | 24.6 µg/mL | 2 µg/mL
19 | CC(=O)O.c1cn2cc(-c3ccc(-c4ccc5cc(C6=NCCCN6)[nH]c5c4)cc3)nc2cc1C1=NCCCN1 | Stable | 16 µg/mL | 32 µg/mL | 16 µg/mL | 1 µg/mL | 20.7 µg/mL | 8 µg/mL
20 | FC1CN=C(c2ccc3cc(-c4ccc(-c5cc6ccc(C7=NCC(F)CN7)cc6[nH]5)cc4)[nH]c3c2)NC1.O=C(O)C(F)(F)F (stereo not drawn) | Stable | 0.5 µg/mL | 0.13 µg/mL | 0.25 µg/mL | 0.25 µg/mL | 13.9 µg/mL | 0.25 µg/mL
21 | CC(=O)O.c1cc2cc(-c3ccc4oc(C5=NCCCN5)cc4c3)[nH]c2cc1C1=NCCCN1 | Stable | 0.4 µg/mL | 1 µg/mL | 4 µg/mL | 1 µg/mL | 50.5 µg/mL | 0.5 µg/mL
22 | Cl.OCC1(CO)CN=C(c2ccc3cc(-c4ccc(-c5cc6ccc(C7=NCC(CO)(CO)CN7)cc6[nH]5)cc4)[nH]c3c2)NC1 | Stable | 1.26 µg/mL | 1 µg/mL | 8 µg/mL | 3.13 µg/mL | 32.4 µg/mL | 2 µg/mL
23 | CC(=O)O.c1cc2cc(-c3ccc(-c4ccc5nc(C6=NCCCN6)cn5c4)cc3)[nH]c2cc1C1=NCCCN1 | Stable | 0.5 µg/mL | 0.13 µg/mL | 0.5 µg/mL | 2 µg/mL | 34.6 µg/mL | 0.5 µg/mL
24 | CC(=O)O.c1cc2cc(-c3cnc(-c4cc5ccc(C6=NCCCN6)cc5o4)cn3)oc2cc1C1=NCCCN1 | Stable | 20.2 µg/mL | 16 µg/mL | 20.2 µg/mL | 3.13 µg/mL | > 80 µg/mL | 2 µg/mL
25 | CC(=O)O.c1cc2cc(-c3ccc4cc(C5=NCCCN5)[nH]c4c3)oc2cc1C1=NCCCN1 | Stable | 4 µg/mL | 2.52 µg/mL | 25.4 µg/mL | 1 µg/mL | 40.5 µg/mL | 2 µg/mL
26 | CC(=O)O.c1cc2cc(-c3ccc(-c4cc5ccc(C6=NCCCN6)cc5o4)cc3)[nH]c2cc1C1=NCCCN1 | Stable | 0.5 µg/mL | 0.16 µg/mL | 1 µg/mL | 0.25 µg/mL | 4.7 µg/mL | 0.25 µg/mL
27 | CC1CN=C(c2ccc3cc(-c4ccc(-c5cc6ccc(C7=NCC(C)CN7)cc6[nH]5)cc4)[nH]c3c2)NC1.O=C(O)C(F)(F)F (stereo not drawn) | Stable | 0.5 µg/mL | 0.13 µg/mL | 0.5 µg/mL | 0.25 µg/mL | 5.8 µg/mL | 0.25 µg/mL
28 | CC(=O)O.c1cc2cc(-c3cnc(-c4cc5ccc(C6=NCCCN6)cc5[nH]4)cn3)[nH]c2cc1C1=NCCCN1 | Stable | 0.5 µg/mL | 0.06 µg/mL | 0.5 µg/mL | 3.13 µg/mL | 42.7 µg/mL | 0.2 µg/mL
29 | CC1(C)CN=C(c2ccc3cc(-c4ccc(-c5cc6ccc(C7=NCC(C)(C)CN7)cc6[nH]5)cc4)[nH]c3c2)NC1.O=C(O)C(F)(F)F | Stable | 4 µg/mL | 2 µg/mL | 4 µg/mL | 3.13 µg/mL | 8 µg/mL | 8 µg/mL
30 | CC(=O)O.c1cc2cc(-c3ccc(-c4cc5ccc(C6=NCCCN6)cc5o4)cn3)[nH]c2cc1C1=NCCCN1 | Stable | 0.5 µg/mL | 0.06 µg/mL | 0.5 µg/mL | 0.25 µg/mL | 15.6 µg/mL | 0.13 µg/mL
31 | Cl.N=C(N)c1ccc2cc(-c3ccc(-c4cc5ccc(C(=N)N)cc5[nH]4)cc3)[nH]c2c1 | Stable | 16 µg/mL | 4 µg/mL | 2 µg/mL | 3.13 µg/mL | 7 µg/mL | 2 µg/mL
32 | c1cc2[nH]c(-c3ccc(-c4cc5ccc(C6=NCCCN6)cc5[nH]4)cc3)cc2cc1C1=NCCCN1 | Stable | 7.87 µg/mL (≈ 16.7 µM) |  | 19.8 µg/mL (≈ 41.9 µM) | 3.12 µg/mL (≈ 6.6 µM) | 13.6 µg/mL (≈ 28.8 µM) | 
33 | CC(=O)N1CCN(c2ccc(OCC3COC(Cn4ccnc4)(c4ccc(Cl)cc4Cl)O3)cc2)CC1 (stereo not drawn) [KETOCONAZOLE] |  | 20.2 µg/mL (≈ 38 µM) | ≥ 32 µg/mL | 4 µg/mL (≈ 7.53 µM) | 32 µg/mL (≈ 60.2 µM) |  | 0.06 µg/mL (≈ 0.113 µM)
